Reference: ChEMBL document CHEMBL4350961, “Discovery of Pyrrolo[3,2- d]pyrimidin-4-one Derivatives as a New Class of Potent and Cell-Active Inhibitors of P300/CBP-Associated Factor Bromodomain” (J Med Chem, 2019)
Active and inactive are the calls of the source. The rule behind the calls is not given here.

Columns and labels:
[1] = target: Serine/threonine-protein kinase PAK 6 (Homo sapiens) (UniProt Q9NQU5); experiment: Inhibition of recombinant human PAK6 (382 to end residues) at 10 uM using RRRLSFAEPG as substrate measured after 40 mins in presence of [gamma33P]ATP by scintillation counting method
[2] = target: Mitogen-activated protein kinase 8 (Homo sapiens) (UniProt P45983); experiment: Inhibition of recombinant full-length human JNK1alpha1 at 10 uM using ATF2 as substrate measured after 40 mins in presence of [gamma33P]ATP by scintillation counting method
Mitogen-activated protein kinase 8 (Homo sapiens), sequence (P45983 whole entry): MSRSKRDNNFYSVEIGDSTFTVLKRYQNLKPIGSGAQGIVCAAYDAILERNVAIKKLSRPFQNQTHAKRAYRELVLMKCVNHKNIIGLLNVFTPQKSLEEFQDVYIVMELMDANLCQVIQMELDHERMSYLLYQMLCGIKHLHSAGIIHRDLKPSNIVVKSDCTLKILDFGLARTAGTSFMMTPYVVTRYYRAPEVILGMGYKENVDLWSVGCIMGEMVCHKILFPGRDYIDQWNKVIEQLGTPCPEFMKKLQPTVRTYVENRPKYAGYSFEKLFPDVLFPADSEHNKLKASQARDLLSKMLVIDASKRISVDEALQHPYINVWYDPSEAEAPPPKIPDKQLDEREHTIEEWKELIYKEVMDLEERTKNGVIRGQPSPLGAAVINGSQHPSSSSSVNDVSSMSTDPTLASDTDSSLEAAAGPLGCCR

[3] = target: Wee1-like protein kinase (Homo sapiens) (UniProt P30291); experiment: Inhibition of human Wee1 (214 to end residues) using LSNLYHQGKFLQTFCGSPLYRRR as substrate measured after 40 mins in presence of [gamma33P]ATP by scintillation counting method
[4] = target: Histone acetyltransferase KAT2A (Homo sapiens, UniProt Q92830); experiment: Binding affinity to human N-terminal His-tagged GCN5 by isothermal titration calorimetry
[5] = target: CDK9/cyclin T1 (Homo sapiens) (UniProt O60563+P50750); experiment: Inhibition of recombinant full length human CDK9/cyclinT1 at 10 uM using KTFCGTPEYLAPEVRREPRILSEEEQEMFRDFDYIADWC as substrate measured after 40 mins in presence of [gamma33P]ATP by scintillation counting method; type: protein-complex assay
[6] = target: Serine/threonine-protein kinase MAK (Homo sapiens) (UniProt P20794); experiment: Inhibition of recombinant full-length human MAK at 10 uM using RRRFRPASPLRGPPK as substrate measured after 120 mins in presence of [gamma33P]ATP by scintillation counting method
[7] = target: Serine/threonine-protein kinase 17B (Homo sapiens) (UniProt O94768); experiment: Inhibition of recombinant full-length human DRAK2 at 10 uM using KKRPQRRYSNVF as substrate measured after 120 mins in presence of [gamma33P]ATP by scintillation counting method
[8] = target: Cyclin-dependent kinase-like 2 (Homo sapiens) (UniProt Q92772); experiment: Inhibition of human CDKL2 at 10 uM by radiometric method
In short: (§1)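 Kinase panel of 422 kinases screened by Eurofins KinaseProfiler at a single test-compound concentration of 10 µM.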

[9] = target: MAP/microtubule affinity-regulating kinase 3 (Homo sapiens) (UniProt P27448); experiment: Inhibition of recombinant full-length human MARK3 at 10 uM using KKKVSRSGLYRSPSMPENLNRPR as substrate measured after 40 mins in presence of [gamma33P]ATP by scintillation counting method
[10] = target: Histone acetyltransferase KAT2B (Homo sapiens, UniProt Q92831); experiment: Binding affinity to human partial length PCAF (G715 to D831 residues) expressed in bacterial expression system at 1 uM by BROMOscan assay
Histone acetyltransferase KAT2B, sequence (Q92831 whole entry, looked up, the tested form may be a part): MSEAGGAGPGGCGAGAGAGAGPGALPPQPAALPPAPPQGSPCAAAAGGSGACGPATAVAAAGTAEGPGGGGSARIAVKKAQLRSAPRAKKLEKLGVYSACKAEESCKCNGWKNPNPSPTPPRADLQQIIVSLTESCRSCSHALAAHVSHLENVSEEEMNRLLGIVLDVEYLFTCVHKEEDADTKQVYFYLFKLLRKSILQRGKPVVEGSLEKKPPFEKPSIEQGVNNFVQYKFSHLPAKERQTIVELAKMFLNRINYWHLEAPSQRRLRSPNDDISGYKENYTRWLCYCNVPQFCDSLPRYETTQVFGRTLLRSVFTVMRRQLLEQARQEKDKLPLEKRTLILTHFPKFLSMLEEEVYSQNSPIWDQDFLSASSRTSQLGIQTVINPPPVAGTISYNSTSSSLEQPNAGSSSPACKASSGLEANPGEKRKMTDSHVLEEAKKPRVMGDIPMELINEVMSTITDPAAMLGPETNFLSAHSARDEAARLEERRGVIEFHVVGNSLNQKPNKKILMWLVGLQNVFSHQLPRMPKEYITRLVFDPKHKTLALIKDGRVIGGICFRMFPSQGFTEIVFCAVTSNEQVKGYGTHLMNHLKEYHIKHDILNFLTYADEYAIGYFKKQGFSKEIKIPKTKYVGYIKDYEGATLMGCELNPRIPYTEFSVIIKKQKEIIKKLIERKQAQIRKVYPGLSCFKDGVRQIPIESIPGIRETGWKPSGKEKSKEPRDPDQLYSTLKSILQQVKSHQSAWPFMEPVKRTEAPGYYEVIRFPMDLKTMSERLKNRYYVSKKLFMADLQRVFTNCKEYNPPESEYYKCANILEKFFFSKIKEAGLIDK
In short: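 BROMOscan bromodomain cross-screen run by an outside service, compound at 1 µM against 32 recombinant bromodomains. Binding given as percent of control.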

[11] = target: Death-associated protein kinase 3 (Homo sapiens) (UniProt O43293); experiment: Inhibition of human ZIPK (1 to 290 residues) using KKLNRTLSFAEPG as substrate measured after 40 mins in presence of [gamma33P]ATP by scintillation counting method
[12] = target: NUAK family SNF1-like kinase 2 (Homo sapiens) (UniProt Q9H093); experiment: Inhibition of recombinant full-length human NUAK2 at 10 uM using KKKVSRSGLYRSPSMPENLNRPR as substrate measured after 40 mins in presence of [gamma33P]ATP by scintillation counting method
[13] = target: Casein kinase I isoform delta (Homo sapiens) (UniProt P48730); experiment: Inhibition of recombinant human CK1delta (1 to 294 residues) at 10 uM using KRRRALS(p)VASLPGL as substrate measured after 40 mins in presence of [gamma33P]ATP by scintillation counting method
Casein kinase I isoform delta (Homo sapiens), sequence (P48730 whole entry, looked up, the tested form may be a part, canonical isoform): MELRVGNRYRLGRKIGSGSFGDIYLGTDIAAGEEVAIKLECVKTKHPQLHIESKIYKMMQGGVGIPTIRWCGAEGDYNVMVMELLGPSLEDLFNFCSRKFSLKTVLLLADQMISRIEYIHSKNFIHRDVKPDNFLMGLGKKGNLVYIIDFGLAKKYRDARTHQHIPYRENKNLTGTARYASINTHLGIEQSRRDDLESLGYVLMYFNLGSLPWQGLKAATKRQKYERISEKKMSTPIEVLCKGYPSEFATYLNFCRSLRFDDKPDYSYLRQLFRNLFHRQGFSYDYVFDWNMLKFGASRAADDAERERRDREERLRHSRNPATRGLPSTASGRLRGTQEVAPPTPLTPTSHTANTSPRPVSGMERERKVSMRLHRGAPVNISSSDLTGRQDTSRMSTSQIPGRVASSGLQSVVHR

Mus musculus = species: Mus musculus; experiment: Inhibition of recombinant full-length mouse PI3K p110alpha/p65alpha (1 to 571 residues) at 10 uM using phosphatidylinositol-4, 5-bisphosphate as substrate measured after 40 mins by HTRF assay
[14] = target: Non-receptor tyrosine-protein kinase TYK2 (Homo sapiens) (UniProt P29597); experiment: Inhibition of human TYK2 (875 to end residues) using GGMEDIYFEFMGGKKK as substrate measured after 40 mins in presence of [gamma33P]ATP by scintillation counting method
[15] = target: Tyrosine-protein kinase Lck (Homo sapiens) (UniProt P06239); experiment: Inhibition of recombinant full-length human activated Lck at 10 uM using KVEKIGEGTYGVVYK as substrate measured after 40 mins in presence of [gamma33P]ATP by scintillation counting method
[16] = target: Mitogen-activated protein kinase kinase kinase kinase 2 (Homo sapiens) (UniProt Q12851); experiment: Inhibition of recombinant human GCK at 10 uM using myelin basic protein as substrate measured after 40 mins in presence of [gamma33P]ATP by scintillation counting method
[17] = test system: Epidermal growth factor receptor (Homo sapiens), P00533 [L858R]; experiment: Inhibition of recombinant human EGFR L858R mutant (696 to end residues) at 10 uM using poly(Glu, Tyr) 4:1 as substrate measured after 40 mins in presence of [gamma33P]ATP by scintillation counting method
Epidermal growth factor receptor (Homo sapiens), P00533 [L858R], sequence (P00533 whole entry L858R): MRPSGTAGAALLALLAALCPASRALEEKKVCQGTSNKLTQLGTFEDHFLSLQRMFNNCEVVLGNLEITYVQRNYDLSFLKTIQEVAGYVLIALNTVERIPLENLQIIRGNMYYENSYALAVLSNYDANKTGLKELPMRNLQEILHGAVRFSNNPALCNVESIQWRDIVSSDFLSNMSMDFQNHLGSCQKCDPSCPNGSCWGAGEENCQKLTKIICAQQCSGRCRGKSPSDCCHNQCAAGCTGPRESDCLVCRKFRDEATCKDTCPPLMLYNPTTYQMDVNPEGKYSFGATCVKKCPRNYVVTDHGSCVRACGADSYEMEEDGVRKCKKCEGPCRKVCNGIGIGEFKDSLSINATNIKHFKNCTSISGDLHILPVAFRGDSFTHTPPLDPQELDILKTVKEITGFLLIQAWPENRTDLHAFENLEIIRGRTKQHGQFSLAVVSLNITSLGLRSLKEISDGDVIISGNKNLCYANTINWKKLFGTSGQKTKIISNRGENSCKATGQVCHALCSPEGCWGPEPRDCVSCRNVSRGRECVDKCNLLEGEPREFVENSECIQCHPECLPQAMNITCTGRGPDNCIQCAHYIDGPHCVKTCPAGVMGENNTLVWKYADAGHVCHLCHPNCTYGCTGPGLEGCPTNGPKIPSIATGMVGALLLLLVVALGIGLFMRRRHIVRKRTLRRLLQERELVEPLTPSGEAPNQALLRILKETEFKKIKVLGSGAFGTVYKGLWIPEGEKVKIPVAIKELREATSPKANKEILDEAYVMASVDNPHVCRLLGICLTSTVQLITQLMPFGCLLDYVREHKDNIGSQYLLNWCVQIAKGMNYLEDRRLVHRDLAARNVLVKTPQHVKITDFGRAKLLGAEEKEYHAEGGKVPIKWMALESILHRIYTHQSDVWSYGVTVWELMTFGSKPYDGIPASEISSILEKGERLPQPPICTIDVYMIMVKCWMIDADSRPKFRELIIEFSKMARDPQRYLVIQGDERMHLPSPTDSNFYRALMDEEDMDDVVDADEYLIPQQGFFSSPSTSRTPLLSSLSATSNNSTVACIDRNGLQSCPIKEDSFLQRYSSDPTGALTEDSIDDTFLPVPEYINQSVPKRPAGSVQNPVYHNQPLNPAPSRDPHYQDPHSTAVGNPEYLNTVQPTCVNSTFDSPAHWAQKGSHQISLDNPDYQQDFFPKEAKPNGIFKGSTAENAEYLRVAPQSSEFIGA

[18] = target: Phosphatidylinositol 4-phosphate 5-kinase type-1 alpha (Homo sapiens) (UniProt Q99755); experiment: Inhibition of recombinant full-length human PIP5K1alpha at 10 uM using phosphatidylinositol 4-phosphate as substrate measured after 40 mins by HTRF assay
Phosphatidylinositol 4-phosphate 5-kinase type-1 alpha (Homo sapiens), sequence (Q99755 whole entry, the tested form may be a part): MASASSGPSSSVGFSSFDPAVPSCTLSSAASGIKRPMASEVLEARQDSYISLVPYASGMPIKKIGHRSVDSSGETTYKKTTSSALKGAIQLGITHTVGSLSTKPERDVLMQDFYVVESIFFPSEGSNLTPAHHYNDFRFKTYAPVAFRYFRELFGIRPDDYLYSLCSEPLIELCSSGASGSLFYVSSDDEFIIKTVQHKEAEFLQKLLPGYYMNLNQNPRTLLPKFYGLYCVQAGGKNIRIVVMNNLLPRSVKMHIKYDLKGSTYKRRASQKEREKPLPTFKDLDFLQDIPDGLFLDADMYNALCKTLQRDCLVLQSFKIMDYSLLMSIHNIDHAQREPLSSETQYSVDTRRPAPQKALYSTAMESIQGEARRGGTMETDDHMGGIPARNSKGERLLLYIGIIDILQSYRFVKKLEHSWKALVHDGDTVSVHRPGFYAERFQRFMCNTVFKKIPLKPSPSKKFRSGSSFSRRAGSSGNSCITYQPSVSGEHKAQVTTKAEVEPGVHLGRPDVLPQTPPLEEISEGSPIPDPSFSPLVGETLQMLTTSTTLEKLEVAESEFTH

[19] = target: Serine/threonine-protein kinase WNK3 (Homo sapiens) (UniProt Q9BYP7); experiment: Inhibition of human WNK3 (1 to 434 residues) using myelin basic protein as substrate measured after 40 mins in presence of [gamma33P]ATP by scintillation counting method
[20] = target: Casein kinase I isoform epsilon (Homo sapiens) (UniProt P49674); experiment: Inhibition of human CK1epsilon at 10 uM using KRRRALS(p)VASLPGL as substrate measured after 120 mins in presence of [gamma33P]ATP by scintillation counting method; in short: as §1
Casein kinase I isoform epsilon (Homo sapiens), sequence (P49674 whole entry, looked up, canonical isoform): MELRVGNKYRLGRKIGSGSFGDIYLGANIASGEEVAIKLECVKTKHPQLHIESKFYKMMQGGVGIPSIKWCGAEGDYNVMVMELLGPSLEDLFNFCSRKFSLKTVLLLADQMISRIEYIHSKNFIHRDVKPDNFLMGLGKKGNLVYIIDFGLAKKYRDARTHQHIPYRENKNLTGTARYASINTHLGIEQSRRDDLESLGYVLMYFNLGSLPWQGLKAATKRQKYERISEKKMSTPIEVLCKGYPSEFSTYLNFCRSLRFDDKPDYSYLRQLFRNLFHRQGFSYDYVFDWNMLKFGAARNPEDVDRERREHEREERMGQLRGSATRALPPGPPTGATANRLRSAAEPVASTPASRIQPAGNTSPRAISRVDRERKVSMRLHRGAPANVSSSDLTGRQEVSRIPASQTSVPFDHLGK

[21] = target: SRSF protein kinase 3 (Homo sapiens) (UniProt Q9UPE1); experiment: Inhibition of recombinant full-length human MSSK1 at 10 uM using ERMRPRKRQGSVRRRV as substrate measured after 40 mins in presence of [gamma33P]ATP by scintillation counting method
[22] = target: LIM domain kinase 1 (Homo sapiens) (UniProt P53667); experiment: Inhibition of recombinant human LIMK1 (285 to 638 residues) at 10 uM using cofilin as substrate measured after 40 mins in presence of [gamma33P]ATP by scintillation counting method
LIM domain kinase 1 (Homo sapiens), sequence (P53667 whole entry, looked up, the tested form may be a part): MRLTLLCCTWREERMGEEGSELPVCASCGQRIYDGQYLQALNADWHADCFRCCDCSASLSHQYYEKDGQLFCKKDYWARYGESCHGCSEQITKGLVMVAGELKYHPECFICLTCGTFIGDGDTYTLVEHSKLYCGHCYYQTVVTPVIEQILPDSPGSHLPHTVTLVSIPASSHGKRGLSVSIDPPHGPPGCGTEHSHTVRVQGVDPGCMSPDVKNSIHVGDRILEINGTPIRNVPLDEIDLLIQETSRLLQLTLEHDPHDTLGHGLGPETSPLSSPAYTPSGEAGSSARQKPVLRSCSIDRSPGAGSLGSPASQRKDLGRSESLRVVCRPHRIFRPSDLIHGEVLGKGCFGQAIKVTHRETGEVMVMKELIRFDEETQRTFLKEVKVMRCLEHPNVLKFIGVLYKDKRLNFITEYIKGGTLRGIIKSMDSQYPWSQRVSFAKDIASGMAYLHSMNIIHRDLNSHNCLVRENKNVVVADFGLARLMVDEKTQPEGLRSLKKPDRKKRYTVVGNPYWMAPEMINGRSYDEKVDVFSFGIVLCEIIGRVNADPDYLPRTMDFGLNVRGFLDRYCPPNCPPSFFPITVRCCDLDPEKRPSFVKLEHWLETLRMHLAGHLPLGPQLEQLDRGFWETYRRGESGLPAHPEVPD

[23] = test system: Ribosomal protein S6 kinase beta-1 (Homo sapiens), P23443 [T412E]; experiment: Inhibition of recombinant human p70S6K T412E mutant (1 to 421 residues) at 10 uM using KKRNRTLTV as substrate measured after 40 mins in presence of [gamma33P]ATP by scintillation counting method
Ribosomal protein S6 kinase beta-1 (Homo sapiens), P23443 [T412E], sequence (P23443 whole entry T412E, looked up, the tested form may be a part): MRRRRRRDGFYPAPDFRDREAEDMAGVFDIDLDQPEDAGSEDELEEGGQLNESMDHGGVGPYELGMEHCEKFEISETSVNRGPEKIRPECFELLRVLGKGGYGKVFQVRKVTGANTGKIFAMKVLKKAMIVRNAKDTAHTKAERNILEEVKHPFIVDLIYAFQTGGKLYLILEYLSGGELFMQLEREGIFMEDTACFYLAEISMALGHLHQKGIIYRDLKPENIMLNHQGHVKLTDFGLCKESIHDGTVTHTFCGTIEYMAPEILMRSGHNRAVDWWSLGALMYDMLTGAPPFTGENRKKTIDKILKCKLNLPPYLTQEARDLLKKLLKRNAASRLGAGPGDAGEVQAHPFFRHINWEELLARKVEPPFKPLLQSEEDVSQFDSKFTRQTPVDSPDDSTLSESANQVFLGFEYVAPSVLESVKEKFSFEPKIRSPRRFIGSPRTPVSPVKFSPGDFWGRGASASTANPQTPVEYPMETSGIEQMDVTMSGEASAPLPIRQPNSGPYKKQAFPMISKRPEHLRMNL

Question: With `CN1C[C@H](Nc2nc3cc[nH]c3c(=O)n2C)C[C@H](c2ccc3c(c2)OCCO3)C1` as the compound, how does the inhibition [1] read?
Answer: inactive

Question: And the inhibition [2]?
Answer: inactive

Question: And the inhibition [3]?
Answer: inactive

Question: What about the Kd [4] of the same compound?
Answer: 105 nM

Question: What about the inhibition [5] of the same compound?
Answer: inactive

Question: What about the inhibition [6] of the same compound?
Answer: inactive

Question: And the inhibition [7]?
Answer: inactive

Question: And the inhibition [8]?
Answer: inactive

Question: What about the inhibition [9] of the same compound?
Answer: inactive

Question: What about the Activity [10] of the same compound?
Answer: Active

Question: And the inhibition [11]?
Answer: inactive

Question: What about the inhibition [12] of the same compound?
Answer: inactive

Question: And the inhibition [13]?
Answer: inactive

Question: What about the inhibition (Mus musculus) of the same compound?
Answer: inactive

Question: What about the inhibition [14] of the same compound?
Answer: inactive

Question: And the inhibition [15]?
Answer: inactive

Question: And the inhibition [16]?
Answer: inactive

Question: And the inhibition [17]?
Answer: inactive

Question: What about the inhibition [18] of the same compound?
Answer: inactive

Question: What about the inhibition [19] of the same compound?
Answer: inactive

Question: What about the inhibition [20] of the same compound?
Answer: inactive

Question: And the inhibition [21]?
Answer: inactive

Question: And the inhibition [22]?
Answer: inactive

Question: What about the inhibition [23] of the same compound?
Answer: inactive
